Data as given in ChEMBL document CHEMBL5712095, “The UVSSA complex alleviates MYC-driven transcription stress” (J Cell Biol, 2021).
Active and inactive are the calls of the source. The rule behind the calls is not given here.

Assays:
Type in all cases: cell-based
MCF10 [1] = test: Inhibition of RNA polymerase 2 in human MCF10A cells with UVSSA knockdown assessed as transiently alleviation of synthetic sickness phenotype at 100 ng/ml administered every 48 to 72 hrs over 14 days by FBCS assay; conditions: time 14.0 day
[2] = Toxicity in human MCF10A cells with UVSSA knockdown assessed as increase in MYC ON/MYC OFF survival ratio at 100 ng/ml administered every 48 to 72 hrs over 14 days by FBCS assay; conditions: mcf10, 336 h, time 14 day
MCF10 [3] = test: Inhibition of RNA polymerase 2 in human MCF10A cells with UVSSA knockdown assessed as increase in MYC ON/MYC OFF survival ratio at 100 ng/ml administered every 48 to 72 hrs over 14 days by FBCS assay; conditions: time 14.0 day
[4] = biological target: Ubiquitin carboxyl-terminal hydrolase 7 (Homo sapiens) (UniProt Q93009); test: Inhibition of USP7 in human MCF10A-MYC-ER cells assessed as increase in sensitization of MYC expressing cells up to 4 uM by MTT assay relative to control; conditions: MCF10
[5] = biological target: Ubiquitin carboxyl-terminal hydrolase 7 (Homo sapiens) (UniProt Q93009); test: Inhibition of USP7 in human MCF10A-MYC-ER cells assessed as increase in sensitization of MYC expressing cells up to 4 uM by Clonogenic assays relative to control; conditions: MCF10
Summary of the method: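 Clonogenic assay: MCF10A-MYC-ER cells plated at 500 per 100-mm dish with 200 nM 4OHT or vehicle. Next day, P5091 at 0–4 µM for 24 h, then medium with 4OHT or vehicle for 10 d at 37°C. Colonies methanol-fixed, crystal violet-stained and counted; percentage survival from colony number; unpaired t test, n = 4.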

DNA = test: Induction of DNA double strand breaks in human MCF10A cells assessed as significant accumulation of P-CHK1(S345) or P-RPA (S4/S8) by Western blot analysis; conditions: MCF10
Summary of the method: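 Immunoblot of whole-cell lysates (RIPA buffer with protease/phosphatase inhibitors, sonicated, cleared at 4°C) from MCF10A-MYC-ER shRNA lines given 200 nM 4OHT or vehicle plus 1 µg/ml doxycycline every 3 d and harvested at day 9. β-Actin is the loading control and NCS-treated cells the DSB positive control. Signal detected by ECL on film.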

MCF10 [6] = test: Inhibition of DNA replicative polymerase in human MCF10A cells with UVSSA knockdown assessed as increase in MYC ON/MYC OFF survival ratio at 50 ng/ml administered every 48 to 72 hrs over 26 days by FBCS assay; conditions: time 26.0 day
Summary of the method: (§1)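 FBCS: 250,000 shUVSSA-4 or shCONTROL MCF10A-MYC-ER cells coplated with 250,000 shRNA-free cells. Given 1 µg/ml doxycycline, 200 nM 4OHT or ethanol vehicle, and aphidicolin (top dose 50 ng/ml) or vehicle every 48–72 h for 26 d. Fluorescent fraction measured by flow cytometry at each passage; MYC ON/MYC OFF ratio calculated; n = 3.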

MCF10 [7] = test: Inhibition of DNA replicative polymerase in human MCF10A cells with UVSSA knockdown assessed as transiently alleviation of synthetic sickness phenotype at 50 ng/ml administered every 48 to 72 hrs over 26 days by FBCS assay; conditions: time 26.0 day; summary of the method: as §1

Chain of Ubiquitin carboxyl-terminal hydrolase 7 (Homo sapiens) (Q93009 whole entry, looked up): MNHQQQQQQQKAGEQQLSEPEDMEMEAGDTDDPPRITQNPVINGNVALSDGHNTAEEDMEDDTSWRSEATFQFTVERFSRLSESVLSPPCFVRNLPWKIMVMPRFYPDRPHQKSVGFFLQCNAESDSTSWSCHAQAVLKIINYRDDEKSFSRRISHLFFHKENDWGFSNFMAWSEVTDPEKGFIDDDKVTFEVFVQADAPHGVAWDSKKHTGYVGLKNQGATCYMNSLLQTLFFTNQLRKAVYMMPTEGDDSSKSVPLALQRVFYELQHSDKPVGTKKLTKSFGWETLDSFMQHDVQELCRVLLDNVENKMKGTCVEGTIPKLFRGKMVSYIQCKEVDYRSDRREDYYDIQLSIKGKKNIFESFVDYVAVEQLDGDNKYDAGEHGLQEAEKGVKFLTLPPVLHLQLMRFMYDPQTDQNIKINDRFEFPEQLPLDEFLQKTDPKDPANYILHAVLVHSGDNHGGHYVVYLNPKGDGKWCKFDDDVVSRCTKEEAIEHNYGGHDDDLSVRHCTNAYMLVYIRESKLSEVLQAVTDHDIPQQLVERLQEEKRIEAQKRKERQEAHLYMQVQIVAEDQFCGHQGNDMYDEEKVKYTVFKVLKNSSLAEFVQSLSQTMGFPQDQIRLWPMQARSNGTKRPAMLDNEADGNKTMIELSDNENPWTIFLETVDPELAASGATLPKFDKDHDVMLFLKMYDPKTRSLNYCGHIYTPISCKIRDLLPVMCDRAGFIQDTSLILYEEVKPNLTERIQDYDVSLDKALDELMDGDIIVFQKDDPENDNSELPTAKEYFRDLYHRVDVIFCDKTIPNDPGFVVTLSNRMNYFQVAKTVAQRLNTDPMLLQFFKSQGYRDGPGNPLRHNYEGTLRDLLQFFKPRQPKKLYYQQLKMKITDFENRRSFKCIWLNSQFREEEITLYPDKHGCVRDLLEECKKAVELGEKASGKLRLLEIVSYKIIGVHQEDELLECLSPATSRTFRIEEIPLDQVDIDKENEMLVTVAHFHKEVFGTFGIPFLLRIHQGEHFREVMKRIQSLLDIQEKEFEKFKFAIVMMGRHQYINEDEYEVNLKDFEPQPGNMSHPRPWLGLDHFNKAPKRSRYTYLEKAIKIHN

Q: What does the source list for `CC[C@H](C)[C@@H]1NC(=O)CNC(=O)[C@@H]2Cc3c([nH]c4cc(O)ccc34)[S@+]([O-])C[C@H](NC(=O)CNC1=O)C(=O)N[C@@H](CC(N)=O)C(=O)N1C[C@H](O)C[C@H]1C(=O)N[C@@H]([C@@H](C)[C@@H](O)CO)C(=O)N2`?
A: inhibition (MCF10 [1]): Active; Activity [2]: Toxic; inhibition (MCF10 [3]): Active

Q: With `CC(=O)c1cc([N+](=O)[O-])c(Sc2cccc(Cl)c2Cl)s1` as the molecule, how does the fold change (FC) [4] read?
A: 3

Q: What about the inhibition [5] of the same molecule?
A: Active

Q: With `CN[C@H]1[C@@H](O[C@@H]2C3CC#C[C@H]4O[C@@]4(C4COC(=O)O4)C#CC3=C[C@H]2OC(=O)c2c(O)ccc3c(C)cc(OC)cc23)O[C@H](C)[C@H](O)[C@@H]1O` (stereo partly drawn) as the molecule, how does the Activity (DNA) read?
A: Active

Q: Which results are given for `C[C@@]1(CO)[C@H](O)CC[C@@]2(C)[C@H]1CC[C@H]1C[C@@H]3C[C@@]12CC[C@]3(O)CO`?
A: inhibition (MCF10 [6]): inactive; inhibition (MCF10 [7]): inactive
